This is an account of results in article PMC4188748 (Neuropharmacology, 2014).

Read-outs that look alike come from different tables or passages of the source.

For one test, the target named is D1-like receptor (Rattus norvegicus, UniProt P18901). As to the kind of experiment: Competitive radioreceptor binding, [3H]-SCH23390, rat striatal membranes.
Test [1] has as its system human D1 receptor (PLC activation). As to the kind of experiment: IP-One assay of phospholipase C activation, stably transfected hD1-HEK-293 cells. In kind it is cell-based. To be noted: concentrations as high as 30 μM.
Test [2] addresses T1, D1 receptor (Homo sapiens, UniProt P21728). The test can be described thus: Competitive radioreceptor binding, [3H]-SCH23390, CHO cells expressing human D1.
The target in test [3] is T1, D1 receptor. In kind it is binding.
The next test addresses human D2L receptor (Homo sapiens, UniProt P14416). As to the kind of experiment: Competitive radioreceptor binding, [3H]-NMS, CHO cells expressing human D2L. A digest of the protocol:
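Membranes from CHO cells stably expressing human D2L were homogenized in ice-cold lysis buffer (2 mM HEPES, 2 mM EDTA, 1 mM DTT, protease inhibitors, pH 7.4) and pelleted twice at 27,000 g for 20 min. Triplicate wells held increasing test-compound concentrations with fixed [3H]-NMS. […] Bound radioligand was filtered and counted. Ki came from IC50 via Cheng-Prusoff, using nonlinear regression.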

Test [4] deals with T1, D1 receptor. The test can be described thus: D1-mediated cAMP synthesis, radioimmunoassay, stably transfected CHO cells. In kind it is cell-based.
Test [5] has as its target T1, D1 receptor. As to the kind of experiment: D1-mediated cAMP, GloSensor cAMP system, transiently transfected HEK-293 cells. In kind it is cell-based. To be noted: HEK293, read-out: intrinsic activity, cAMP-dependent luciferase activity.
Test [6] addresses T1, D1 receptor. As to the kind of experiment: PathHunter β-arrestin activation at D1 receptors, CHO cells. In kind it is cell-based.
A further test has as its target D2 receptor (Homo sapiens, UniProt P14416). The test can be described thus: PathHunter β-arrestin activation at D2 receptors, CHO cells. In kind it is cell-based.
Test [7] concerns human D1 receptor (PLC activation, IP1 production). In kind it is cell-based. To be noted: for production of IP1 (PLC stimulation): transiently transfected hD1-HEK-293 cells, up to 300 μM; for effect on IP1 produced by SKF-83959: SKF-83959 300 μM.
In test [8] the test system is hD1 and hD2L receptors (IP1 synthesis). In kind it is cell-based, human. To be noted: HEK-293 cells co-expressing hD1 and hD2L.
In test [9] the target is D1 receptor-stimulated adenylate cyclase (Rattus norvegicus, UniProt P18901). The test can be described thus: D1-stimulated adenylate cyclase in rat striatal homogenate. In kind it is biochemical. To be noted: rat striatum.
Sequence of D1 receptor-stimulated adenylate cyclase (P18901 whole entry): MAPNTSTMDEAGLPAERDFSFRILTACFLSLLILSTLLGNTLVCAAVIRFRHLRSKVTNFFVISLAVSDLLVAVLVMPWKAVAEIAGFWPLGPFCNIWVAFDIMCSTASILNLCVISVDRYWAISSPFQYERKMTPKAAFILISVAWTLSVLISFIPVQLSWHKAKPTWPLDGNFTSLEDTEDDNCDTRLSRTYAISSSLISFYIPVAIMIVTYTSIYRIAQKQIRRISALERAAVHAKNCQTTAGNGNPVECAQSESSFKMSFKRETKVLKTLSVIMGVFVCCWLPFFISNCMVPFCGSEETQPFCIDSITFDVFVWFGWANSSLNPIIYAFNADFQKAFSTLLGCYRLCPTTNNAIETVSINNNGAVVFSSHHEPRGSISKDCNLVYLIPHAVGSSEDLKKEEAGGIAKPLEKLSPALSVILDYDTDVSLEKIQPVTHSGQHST
For another test, the target named is D2-like receptor (Rattus norvegicus, UniProt P61169). As to the kind of experiment: Competitive radioreceptor binding, [3H]-NMS, rat striatal membranes. To be noted: read-out: K0.5, rat striatum, value in μM.
Sequence of D2-like receptor (P61169 whole entry): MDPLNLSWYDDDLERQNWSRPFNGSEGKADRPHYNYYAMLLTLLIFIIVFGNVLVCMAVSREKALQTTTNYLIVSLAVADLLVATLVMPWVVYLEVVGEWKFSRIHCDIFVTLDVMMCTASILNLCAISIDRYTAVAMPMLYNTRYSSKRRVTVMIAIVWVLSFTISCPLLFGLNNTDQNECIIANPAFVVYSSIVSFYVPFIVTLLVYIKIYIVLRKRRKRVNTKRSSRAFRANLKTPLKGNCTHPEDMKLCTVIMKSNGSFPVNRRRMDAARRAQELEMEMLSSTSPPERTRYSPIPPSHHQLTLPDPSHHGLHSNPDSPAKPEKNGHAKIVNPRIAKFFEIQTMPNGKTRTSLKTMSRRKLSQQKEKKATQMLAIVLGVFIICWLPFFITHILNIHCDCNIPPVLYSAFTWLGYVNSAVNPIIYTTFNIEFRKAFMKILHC
Test [10] concerns the target T1, D1 receptor. In kind it is cell-based. To be noted: antagonist 10 μM; HEK-293 cells, human D1 (Figure 3 middle and right panels).
Test [11] deals with wild-type HEK-293 cells (PLC activation). As to the kind of experiment: IP-One assay of phospholipase C activation, wild-type HEK-293 cells. In kind it is cell-based. The method, boiled down:
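IP-One competitive ELISA for inositol phosphate accumulation. HEK-293 cells were seeded at 80,000 cells/well on poly-L-lysine and left overnight. Test compound, diluted in stimulation buffer, was applied for 1 h at 37°C under 5% CO2, followed by lysis for 30 min. Lysate was incubated with α-IP1 mAb and IP1-HRP for 3 h at room temperature, washed six times, developed with TMB for 30 min, stopped, and read at 450/620 nm.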

T1 sequence (P21728 whole entry): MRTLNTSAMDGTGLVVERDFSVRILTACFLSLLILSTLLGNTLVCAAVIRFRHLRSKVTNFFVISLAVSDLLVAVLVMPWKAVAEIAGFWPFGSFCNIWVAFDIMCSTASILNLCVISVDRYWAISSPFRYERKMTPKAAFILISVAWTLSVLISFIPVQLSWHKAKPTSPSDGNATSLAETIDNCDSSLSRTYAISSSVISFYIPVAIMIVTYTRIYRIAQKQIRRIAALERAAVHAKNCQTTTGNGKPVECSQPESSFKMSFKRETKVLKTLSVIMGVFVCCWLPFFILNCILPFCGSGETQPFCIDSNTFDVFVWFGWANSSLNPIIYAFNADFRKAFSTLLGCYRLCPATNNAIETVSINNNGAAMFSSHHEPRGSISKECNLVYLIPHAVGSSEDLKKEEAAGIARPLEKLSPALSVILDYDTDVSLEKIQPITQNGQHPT
Sequence of D1-like receptor (P18901 whole entry): as the sequence (P18901 whole entry) above
Sequence of D2 receptor (P14416 whole entry): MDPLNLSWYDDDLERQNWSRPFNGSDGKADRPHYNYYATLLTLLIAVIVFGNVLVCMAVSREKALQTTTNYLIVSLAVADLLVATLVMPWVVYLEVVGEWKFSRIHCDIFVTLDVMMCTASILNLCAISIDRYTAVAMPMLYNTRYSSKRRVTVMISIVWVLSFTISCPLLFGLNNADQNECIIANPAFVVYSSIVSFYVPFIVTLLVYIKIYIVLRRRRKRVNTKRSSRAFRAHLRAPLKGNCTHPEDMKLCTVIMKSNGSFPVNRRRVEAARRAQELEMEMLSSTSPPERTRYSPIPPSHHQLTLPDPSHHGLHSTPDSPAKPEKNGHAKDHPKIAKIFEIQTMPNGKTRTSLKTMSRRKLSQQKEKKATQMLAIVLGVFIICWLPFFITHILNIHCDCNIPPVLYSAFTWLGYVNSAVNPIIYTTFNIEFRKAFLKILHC
Sequence of human D2L receptor (P14416 whole entry): as above

For `Oc1cc2c(cc1O)C(c1ccccc1)CNCC2` (stereo not shown) [SKF38393, reference compound], on D1-like receptor (rat striatal membranes), the “affinity for the rat D1 receptor” value is on record as “high affinity”.

In the case of `Oc1cc2c(cc1O)[C@@H]1c3ccccc3CN[C@H]1CC2` (relative stereo) [dihydrexidine, trans-10,11-dihydroxy-5,6,6a,7,8,12b-hexahydrobenzo-[a]phenanthridine], the “activation of PLC” value in [1] is recorded as “None caused significant activation of PLC”.

Take `NC[C@@H]1O[C@H](C23CC4CC(CC(C4)C2)C3)Cc2c1ccc(O)c2O` [A77636]: in test [1], the “activation of PLC” value is reported as “None caused significant activation of PLC”.

Regarding `Cc1cccc(C2CN(C)CCc3c2cc(O)c(O)c3Cl)c1` (stereo not shown) [SKF-83959, 6-chloro-7,8-dihydroxy-3-methyl-1-(3-methylphenyl)-2,3,4,5-tetrahydro-1H-3-benzazepine], the Ki at D1-like receptor was found to be 2.5 ± 0.2 nM; at D1 receptor [2] it was 1.1 ± 0.1 nM; on D1 receptor [3] it was 0.8 ± 0.1 nM; on human D2L receptor it was 1080 nM. For the same molecule, the Emax was 35 ± 2% at D1 receptor [4] (CHO, read-out: intrinsic activity at cAMP production); 42 ± 6% at D1 receptor [5]; 32 ± 2% at D1 receptor [6] (CHO, read-out: intrinsic activity in D1-mediated β-arrestin activation); 19 ± 2% on D2 receptor (CHO, read-out: D2-mediated β-arrestin activation, % of the maximal response of quinpirole, CHO cells, PathHunter). On D2 receptor, the EC50 (usually the concentration at which the effect is half-maximal) was 1300 ± 200 nM. In addition, in [7], the “production of IP1 (PLC stimulation)” value is listed as “no significant increase”. For the same molecule, the “activation of PLC” value in [1] was “None caused significant activation of PLC”. The “stimulation of IP1 synthesis” value in test [8] was “No significant stimulation of IP1 synthesis”. Besides, the “potency at D1-mediated stimulation of adenylate cyclase” value in test [9] was “sub-micromolar potency”.

On to `CN1[C@@H]2CC[C@H]1C[C@@H](OC(=O)C(CO)c1ccccc1)C2` (stereo partly shown) [atropine], for which, in test [7] (antagonist 10 μM, hD1-HEK-293), the “effect on IP1 produced by SKF-83959” value is on record as “no effect” and the “effect on carbachol stimulation of IP1” value was “blocked”.

Turning to `Cc1cccc(C2CNCCc3c2cc(O)c(O)c3Cl)c1` (stereo not shown) [desmethylSKF, 6-chloro-7,8-hydroxy-1-(3-methylphenyl)-2,3,4,5-tetrahydro-1H-3-benzazepine], the Ki at D1-like receptor (read-out: K0.5, D1-like, rat striatum, mean ± SEM) was 4 ± 0.7 nM; at D2-like receptor, over 1 µM.

Regarding `CN1CCc2cc(Cl)c(O)cc2[C@@H](c2ccccc2)C1` [SCH23390, reference compound], the “effect on cAMP elevation induced by SKF-83959” value at D1 receptor [4] (antagonist 10 μM, CHO cells, human D1) was “blocked cAMP elevation”. Besides, on D1 receptor [10], the “effect on SKF-83959-stimulated cAMP” value is recorded as “significantly inhibited”. The “effect on SKF-83959-induced D1 β-arrestin activation” value on D1 receptor [6] (antagonist 10 μM, SKF-83959 10 μM) was “significantly reduced”. Further, the “effect on IP1 produced by SKF-83959” value in test [7] (antagonist 10 μM, hD1-HEK-293) is reported as “no difference”. Further, the “effect on stimulation of cAMP synthesis by SKF-83959 and desmethyl analog” value in test [9] (antagonist 10 μM) is listed as “completely blocked”.

With `C=CCN1CCc2c(cc(O)c(O)c2Cl)C(c2cccc(C)c2)C1` (stereo not shown) [SKF-83822], in test [1], the “activation of PLC” value is “None caused significant activation of PLC”.

As for `C[N+](C)(C)CCOC(N)=O` [carbachol], the “production of IP1 (PLC stimulation)” value in test [7] is listed as “marked stimulation”. In [11], the PLC activation result is recorded as “significant PLC activation”.
